Source: publication PMC9924434 (International journal of pharmaceutics, 2023)

How the values were obtained:
[1] = Solubility of DK-I-60-3 in lipid mixtures; assay type: physicochemical
Method in brief: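 DSC on bulk and melted-then-solidified Softisan 154 and on Softisan 154–lecithin mixtures, blank or with 1.0% or 1.5% test compound. Crystallinity index = mixture enthalpy / untreated Softisan 154 enthalpy × 100. PLM: melted mixture dropped onto heated slide, covered, solidified quickly at room temperature, imaged at 400× with crossed polarizers and ¼λ plate. Triplicates, mean ± SD.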

[2] = ref Mitrović et al., 2021; cited from earlier work

saturation solubility of DK-I-60-3 in the lipid mixture ([1]; Softisan 154 + lecithin (30%) lipid mixture, by DSC and PLM): 1.0% | DK-I-60-3 solubilized by the lipid matrix ([1]; mixture of solid (Softisan 154) and liquid (medium chain triglycerides) lipid, preliminary studies): < 0.5%
SMILES: [2H]C([2H])([2H])Oc1ccc(-n2nc3c4ccc(OC([2H])([2H])[2H])cc4[nH]cc-3c2=O)cc1 [DK-I-60-3, 7-methoxy-d3-2-(4-methoxy-d3-phenyl)-2,5-dihydro-3Hpyrazolo[4,3-c]quinolin-3-one]
solubility in common organic solvents [2]: very slightly or slightly soluble | solubility in water and oils commonly used for pharmaceutical formulations [2]: practically insoluble
